Screening results: PubChem, several laboratories
CHT inh: inhibitors of human choline transporter CHT. AID 488975, 2010. High affinity choline transporter 1 (Homo sapiens), Q9GZV3. CHT-expressing cells, membrane potential dye, choline response; stronger effect = lower value. 0.86% of 310,000 active. B-score at 10 µM;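 active = B-score over 3 SD under the library average, and starting fluorescence ratio not unusually high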;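 note: choline stimulus applied at its EC90 after an EC20 pre-addition; B-score computed on integrated fluorescence ratio after choline addition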
KCC2 mod: KCC2 cotransporter modulators, thallium flux, primary screen, cell-based, HEK293 KCC2, FluoZin-2 fluorescence, MLSMR. Solute carrier family 12 member 5 (Homo sapiens), Q9H2X9. KCC2 cells, thallium flux FluoZin-2 fluorescence. B-score of Tl+ flux slope (higher = more flux/activation; lower = inhibition) at 10 µM. 2.2% of 190,000 active;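 active = thallium flux slope and its plate-corrected score both differing from the plate sample mean at a set confidence after two filtering rounds, in either direction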;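 note: slope of fluorescence scaled to starting intensity during 10 to 20 s after thallium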
Target sequence (Q9H2X9 whole entry, looked up): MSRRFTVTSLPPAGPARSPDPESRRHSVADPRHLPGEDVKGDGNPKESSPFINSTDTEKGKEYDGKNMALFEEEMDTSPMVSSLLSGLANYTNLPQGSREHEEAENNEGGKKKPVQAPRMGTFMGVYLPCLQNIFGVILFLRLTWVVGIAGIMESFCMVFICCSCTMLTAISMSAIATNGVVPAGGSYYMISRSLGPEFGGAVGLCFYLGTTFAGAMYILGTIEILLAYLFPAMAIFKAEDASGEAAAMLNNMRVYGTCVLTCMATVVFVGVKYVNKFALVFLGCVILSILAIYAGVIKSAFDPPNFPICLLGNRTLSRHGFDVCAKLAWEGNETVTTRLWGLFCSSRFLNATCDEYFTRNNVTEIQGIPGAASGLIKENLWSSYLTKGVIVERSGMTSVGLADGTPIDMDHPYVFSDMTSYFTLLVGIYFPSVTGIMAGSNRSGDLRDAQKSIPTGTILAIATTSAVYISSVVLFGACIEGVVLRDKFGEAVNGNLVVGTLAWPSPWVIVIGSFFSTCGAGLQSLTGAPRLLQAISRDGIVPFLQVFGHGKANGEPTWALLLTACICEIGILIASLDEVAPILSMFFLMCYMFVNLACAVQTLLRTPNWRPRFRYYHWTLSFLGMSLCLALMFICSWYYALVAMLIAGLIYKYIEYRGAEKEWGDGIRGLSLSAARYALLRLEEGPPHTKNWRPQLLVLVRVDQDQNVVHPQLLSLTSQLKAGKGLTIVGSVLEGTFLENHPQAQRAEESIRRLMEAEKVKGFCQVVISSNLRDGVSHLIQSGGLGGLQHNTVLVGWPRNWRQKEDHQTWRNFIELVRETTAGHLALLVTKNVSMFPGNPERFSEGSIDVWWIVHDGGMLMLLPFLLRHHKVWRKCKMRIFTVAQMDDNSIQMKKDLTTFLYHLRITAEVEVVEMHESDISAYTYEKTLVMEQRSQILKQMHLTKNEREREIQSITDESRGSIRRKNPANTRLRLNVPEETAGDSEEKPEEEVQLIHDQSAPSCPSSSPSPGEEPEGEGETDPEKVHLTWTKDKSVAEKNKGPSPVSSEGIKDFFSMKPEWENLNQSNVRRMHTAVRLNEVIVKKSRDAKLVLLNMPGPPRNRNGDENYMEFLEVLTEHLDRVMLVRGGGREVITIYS
CHT PAM: CHT positive allosteric modulators, primary screen, cell-based, membrane potential dye, choline EC20 | High affinity choline transporter 1 (Homo sapiens), Q9GZV3 | CHT-expressing cells; stronger effect = higher value; LV-AA mutant CHT in HEK293 cells | B-score at 10 µM | 0.49% of 310,000 active | AID 488977, 2010;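 active = initial fluorescence not abnormally high and integrated response B-score, plate-corrected, over 3 SD above library mean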
Rad51 HR inh: human RAD51 strand exchange inhibitors, primary screen, biochemical, fluorescence. DNA repair protein RAD51 homolog 1 (Homo sapiens), Q06609. inhibition, % at 10 µM. hRad51 DNA strand exchange, fluorescence dequenching. 0.085% of 200,000 active;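 active = inhibition above 40% at the single screening dose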;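 note: 0% = DMSO control wells and 100% = blanks with heterologous ssDNA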
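System: human Rad51 nucleoprotein filaments preassembled on unlabelled ssDNA. Reagent: labelled 47-mer dsDNA for strand exchange. Schedule: 30-min compound preincubation and 15-min exchange, both room temperature. Measured by: FRET fluorescence dequenching, excitation 485 nm, emission 520 nm. Read-out: Fluorescence-based percent inhibition, control- and blank-normalised. Benchmarks: plate controls and plate blanks.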
CHT inh conf: CHT inhibitors, confirmation, cell-based, membrane potential dye, duplicate | 70% of 2,400 active | CHT-expressing cells, choline membrane potential dye; LV-to-AA substituted CHT, HEK293 cells | AID 493221, 2011 | shares compounds with CHT inh | CHT activity remaining % of control (stronger effect = lower value), % at 10 µM;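 active = choline transporter activity left, mean of duplicates at 10 µM, below buffer-only control mean minus 3 SD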;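 note: depolarization triggered by choline at its EC90 following an EC20 pre-addition; 0% = hemicholinium-3 full block and 100% = buffer-only control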
HEK293 MPD ctr: membrane potential effects in parental HEK293, counter-screen for CHT inhibitor project, cell-based, membrane potential dye | membrane potential ratio readout (active if shifted either direction beyond buffer ±3SD; no single direction) at 10 µM | shares compounds with CHT inh | 4% of 2,400 active | choline response; active = decrease or increase beyond buffer ±3SD;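 note: parental cells lack the transporter so any hit is non-specific; ratio is peak minus trough fluorescence over baseline after EC90 choline challenge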
* = called active by the depositor; i = inactive; / = no result shown. Most compounds without a hit are left out; they make up all but 2.6% or so of the library.

SMILES | CHT inh | KCC2 mod | CHT PAM | Rad51 HR inh | CHT inh conf | HEK293 MPD ctr
O=[N+]([O-])c1ccccc1CSc1nnc2ccccn12 | i | -0.84 | i | -9 | / | /
O=C1C2C(C(=O)N1/N=C/c1cc(Br)cc([N+](=O)[O-])c1O)C1C=CC2C12CC2 (stereo unspecified) | -7.6* | / | i | -4 | 43%* | i
COC(=O)/C(=C/c1c[nH]c2ccccc12)[N+](=O)[O-] | -4.9* | -0.35 | i | -4 | 58%* | i
Cc1ccc(NC(=O)CSc2n[nH]c(=O)n2C2CC2)cc1S(=O)(=O)N1CCOCC1 | -6.8* | -0.32 | i | 4 | i | i
O=C(NCCCn1ccnc1)/C(=C\c1ccc(Br)cc1)NC(=O)c1ccccc1 | -5* | / | i | / | 59%* | i
Cc1ccc(C(=O)C2=C(O)C(=O)N(CCN(C)C)C2c2ccccn2)o1 (stereo unspecified) | / | 0.28 | / | / | / | /
CCn1c(-c2ccc(F)cc2)n[nH]c1=S | i | 1.2 | i | -4 | / | /
COc1ccc(C2=Nn3c(nnc3-c3ccccc3OC)SC2)cc1OC | -6.9* | -1.5 | i | 0 | 48%* | i
CCCCCn1c(CN2CCCCC2C)nc2c1c(=O)n(C)c(=O)n2C (stereo unspecified) | -5* | / | i | -1 | 45%* | i
Cc1cccc(NC(=O)c2ccccc2O)c1C | -6.4* | -1.4 | i | 5 | 69%* | i
Cc1ccc(NC(=O)c2cccc(Cl)c2)nc1 | i | -0.59 | i | 3 | / | /
O=C(Nc1cccn(Cc2c(Cl)cccc2Cl)c1=O)C1CC1 | i | 4.1 | i | 3 | / | /
O=C(Nc1ccccc1OC(F)F)c1cccc(S(=O)(=O)N2CCCC2)c1 | -5.1* | / | i | / | 56%* | i
C#CCOC(=O)Nc1cccn(Cc2c(Cl)cccc2Cl)c1=O | -5.1* | / | i | -1 | i | i
Cc1cc(C)cc(-n2cccc2/C=C2/C(=N)N3C(=NC2=O)SN=C3S(C)(=O)=O)c1 | i | -3.7 | i | -22 | / | /
CC1(c2nnc(Cc3ccccc3)o2)CC(c2ccccc2Br)=NO1 (stereo unspecified) | i | / | i | / | / | /
O=c1c2cc(NC(=S)N3CCCCCC3)ccc2nc2n1CCCCC2 | i | -0.069 | i | 6 | / | /
Cc1ccc(-n2c(C)cc(C(=O)COC(=O)C3=NNC(=O)CC3)c2C)cc1 | -6.5* | -0.39 | i | 3 | 18%* | -12*
O=C(C[n+]1cccc2ccccc21)c1ccc(Cl)cc1 | -8* | / | i | / | 37%* | i
COc1cc(NC(=O)CN2C(=O)CN(C)C2=O)c(C)cc1[N+](=O)[O-] | i | 0.94 | i | 5 | / | /
S=C(Nc1ccc(Cc2ccncc2)cc1)Nc1cccc(Cl)c1 | -6.6* | -0.13 | i | -4 | i | i
CCCNC(=O)c1ccccc1NC(=O)c1ccc(CSc2ccccc2)cc1 | i | 0.93 | i | -10 | / | /
CC1CCN(C(=O)CN(c2ccccc2)S(=O)(=O)N(C)C)CC1 | i | 0.034 | i | -9 | / | /
CC(C)(C)c1ccc(C(=O)Nc2ccc(Oc3cccnc3)nc2)cc1 | -5.2* | -3.2 | i | 8 | i | i
CCOC(=O)COn1c(=O)c(-c2cccs2)[n+]([O-])c2ccccc21 | i | 1.8 | i | 9 | / | /
SMILES | CHT inh | KCC2 mod | CHT PAM | Rad51 HR inh | CHT inh conf | HEK293 MPD ctr
Cc1ccc(C(=O)CSC2=NC(N)=C(C#N)C3(CCCCC3)C2C(N)=O)cc1 (stereo unspecified) | i | -1.4 | i | -2 | / | /
CC(C)(C)c1ccc(-c2n[nH]c(=S)n2C2CCCC2)cc1 | i | / | i | 4 | / | /
COC(=O)Nc1ccc(S(=O)(=O)Nc2ncccn2)cc1 | i | -0.34 | i | 6 | / | /
O=C(Cn1cc(C(F)(F)F)ccc1=O)NCc1ccc(F)cc1 | i | / | i | / | / | /
CCCCC(=O)NC(=S)NNC(=O)CCc1ccccc1 | i | 6.9 | i | / | / | /
O=C(CN1CCN(Cc2ccc(Cl)cc2)CC1)N1CCc2ccccc21 | -6.2* | / | i | / | 48%* | i
CC12CCC(C(=O)NNc3ccccc3)(OC1=O)C2(C)C (stereo unspecified) | i | 0.22 | i | 4 | / | /
C=CCNS(=O)(=O)c1ccc(N2C(=O)c3ccccc3C2=O)cc1 | -6.5* | 0.056 | i | 4 | 63%* | i
COc1ccc(C(C(=O)NC2CCCC2)N(Cc2ccccc2)C(=O)c2nsc(Cl)c2Cl)cc1 (stereo unspecified) | i | -0.45 | i | -4 | / | /
CC(=O)N(C)c1ccc(OCC(O)CN(c2ccccc2C)S(=O)(=O)c2ccc(C)cc2)cc1 (stereo unspecified) | -18* | / | i | / | -11%* | i
O=c1cc(/C=C/c2c(F)cccc2Cl)[nH]c2ccccc12 | i | 0.15 | i | -3 | / | /
Cc1nnc(Sc2nc3ccccc3o2)c2ccccc12 | -5.9* | / | i | 3 | 27%* | i
CC1CC(C)CN(CCCNC(=O)c2cn(C)c3ccc(S(=O)(=O)N4CCCC4)cc3c2=O)C1 (stereo unspecified) | i | 0.21 | i | -7 | / | /
CC(C)(C)NCc1cccn1-c1sc2c(c1C#N)CCCC2 | -6.3* | 0.66 | i | -4 | 20%* | -17*
CCN(CC)C(=O)c1ccc(COc2ccccc2Br)o1 | -8.2* | / | i | 7 | 58%* | i
O=C(COC(=O)C1=Cc2ccccc2OC1)NC1CCCC1 | i | / | i | 2 | / | /
CC1CCCC(C)N1CCCNC(=O)c1ccc2c(c1)NC(=O)c1ccccc1S2 (stereo unspecified) | -5.2* | / | i | / | 40%* | i
CN(/N=C/c1ccc([N+](=O)[O-])o1)c1ccccc1 | -5.7* | -0.76 | i | -19 | 50%* | i
O=C(Nc1nc2c(Cl)cccc2s1)C1CC1 | i | / | i | / | / | /
CCOC(=O)N1CCN(c2c(N3CCN(c4ccccc4F)CC3)c(=O)c2=O)CC1 | i | -0.041 | i | / | / | /
O=C(CC1Nc2cccc3cccc(c23)NC1=O)Nc1ccc(F)cc1 (stereo unspecified) | -5.1* | 0.23 | i | 12 | i | i
Cc1cc2n(n1)C(c1ccc3c(c1)OCO3)Nc1c(C)cccc1-2 (stereo unspecified) | -5.1* | -0.25 | i | 4 | i | i
CCOC(=O)c1[nH]ncc1CN1CCC(Cc2cccc(OC)c2)(C(=O)OCC)CC1 | i | 0.45 | i | 0 | / | /
Cc1cccc(NC(=O)CNC(=O)c2ccco2)n1 | i | / | i | / | / | /
O=C(O)CN1C(=O)/C(=C/C=C/c2ccccc2)SC1=S | -8.5* | -0.34 | i | 19 | 40%* | i
